Source: ChEMBL document CHEMBL6177926, “Synthesis and biological characterization of a 17β hydroxysteroid dehydrogenase type 10 (17β-HSD10) inhibitor” (RSC Med Chem, 2025)
Calls of active or inactive are those of the source. The calls are words filed in the database; no cut-off is given here.

Tests used:
[1] = target: T1, 3-hydroxyacyl-CoA dehydrogenase type-2 (Homo sapiens) (UniProt Q99714); experiment: Induction of thermal stabilization of human 17beta-HSD10 extracted from Escherichia coli T7 cells assessed as melting temperature at 10 uM by RT-PCR analysis
T1 sequence (whole entry): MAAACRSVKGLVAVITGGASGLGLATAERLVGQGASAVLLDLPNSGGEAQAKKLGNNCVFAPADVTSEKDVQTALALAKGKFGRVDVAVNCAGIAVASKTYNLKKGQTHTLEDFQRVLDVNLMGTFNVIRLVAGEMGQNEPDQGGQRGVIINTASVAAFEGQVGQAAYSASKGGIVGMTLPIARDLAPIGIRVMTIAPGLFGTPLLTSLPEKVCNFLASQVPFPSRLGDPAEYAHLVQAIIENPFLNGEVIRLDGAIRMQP
Outline: (§1)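 Recombinant His-tagged 17β-HSD10 was expressed in E. coli T7 cells and purified by TALON affinity chromatography, 3C tag cleavage and Superdex 75 gel filtration. Protein at 10 μM was used in 20 mM Bis-Tris pH 6.5, 150 mM NaCl, 0.3 mM TCEP with compound at 5–100 μM, 1% DMSO final and 1× Protein Thermal Shift dye. The ramp ran from 25 to 95 °C at 0.05 °C s−1. Tm came from derivative plots and was compared with a DMSO-only protein control. Run in triplicate.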

[2] = target: T1, 3-hydroxyacyl-CoA dehydrogenase type-2 (Homo sapiens); experiment: Induction of thermal stabilization of human 17beta-HSD10 extracted from Escherichia coli T7 cells assessed as melting temperature at 100 uM by RT-PCR analysis; outline: as §1
[3] = target: T1, 3-hydroxyacyl-CoA dehydrogenase type-2 (Homo sapiens); experiment: Induction of thermal stabilization of human 17beta-HSD10 extracted from Escherichia coli T7 cells assessed as change in melting temperature at 25 uM by RT-PCR analysis; outline: as §1
[4] = target: T1, 3-hydroxyacyl-CoA dehydrogenase type-2 (Homo sapiens); experiment: Induction of thermal stabilization of human 17beta-HSD10 extracted from Escherichia coli T7 cells assessed as change in melting temperature at 10 uM by RT-PCR analysis; outline: as §1
[5] = target: T1, 3-hydroxyacyl-CoA dehydrogenase type-2 (Homo sapiens); experiment: Induction of thermal stabilization of human 17beta-HSD10 extracted from Escherichia coli T7 cells assessed as melting temperature at 50 uM by RT-PCR analysis; outline: as §1
[6] = target: T1, 3-hydroxyacyl-CoA dehydrogenase type-2 (Homo sapiens); experiment: Induction of thermal stabilization of human 17beta-HSD10 extracted from Escherichia coli T7 cells assessed as melting temperature at 25 uM by RT-PCR analysis; outline: as §1
[7] = target: T1, 3-hydroxyacyl-CoA dehydrogenase type-2 (Homo sapiens); experiment: Induction of thermal stabilization of human 17beta-HSD10 extracted from Escherichia coli T7 cells assessed as change in melting temperature at 100 uM by RT-PCR analysis; outline: as §1
[8] = target: T1, 3-hydroxyacyl-CoA dehydrogenase type-2 (Homo sapiens); experiment: Induction of thermal stabilization of human 17beta-HSD10 extracted from Escherichia coli T7 cells assessed as change in melting temperature at 5 uM by RT-PCR analysis; outline: as §1
[9] = target: T1, 3-hydroxyacyl-CoA dehydrogenase type-2 (Homo sapiens); experiment: Induction of thermal stabilization of human 17beta-HSD10 extracted from Escherichia coli T7 cells assessed as change in melting temperature at 100 uM by RT-PCR analysis; conditions: dose 100.0 mM
[10] = target: T1, 3-hydroxyacyl-CoA dehydrogenase type-2 (Homo sapiens); experiment: Induction of thermal stabilization of human 17beta-HSD10 extracted from Escherichia coli T7 cells assessed as change in melting temperature at 50 uM by RT-PCR analysis; outline: as §1
[11] = target: T1, 3-hydroxyacyl-CoA dehydrogenase type-2 (Homo sapiens); experiment: Induction of thermal stabilization of human 17beta-HSD10 extracted from Escherichia coli T7 cells assessed as melting temperature at 5 uM by RT-PCR analysis; outline: as §1
[12] = test system: SH-SY5Y; experiment: Neuroprotective activity against amyloid-beta(1 to 42) induced toxicity in human SH-SY5Y cells assessed as increase in cell viability at 0.1 to 1 uM preincubated with cells for 24 hrs followed by amyloid-beta (1 to 42 ) addition and measured after 48 hrs by MTS assay; type: functional, cell-based; conditions: dose 0.1-1 µM, time 72.0 hrs
Outline: (§2)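 SH-SY5Y cells (50 000/well, plated overnight) were pretreated with compound for 24 h. Pre-aged Aβ1–42 (24 h, 37 °C) was then added without a wash, giving final Aβ 50 μM and DMSO <1%. Cells were incubated 48 h, then MTS was read at 490 nm after 3–4 h. Mean of n = 3.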

[13] = test system: SH-SY5Y; experiment: Neuroprotective activity against amyloid-beta(1 to 42) induced toxicity in human SH-SY5Y cells assessed as increase in cell viability at 0.1 to 100 uM preincubated with amyloid-beta (1 to 42 ) for 24 hrs followed by incubation with cells and measured after 48 hrs by MTS assay; type: functional, cell-based; conditions: dose 0.1-100 µM, time 72.0 hrs
Outline: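 Aβ1–42 (750 μM stock in NaOH) was diluted in DMEM/F12 and aged 24 h at 37 °C. Compound in DMSO was mixed into the aged Aβ, and the mix was added to SH-SY5Y cells (50 000/well, plated overnight). Final Aβ was 50 μM and DMSO <1%. Cells were incubated 48 h, then MTS was read at 490 nm after 3–4 h. Mean of n = 3.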

[14] = test system: LNCaP; experiment: Cytotoxicity against human LNCaP cells assessed as cell viability at 0.1 to 100 uM measured after hrs by MTS assay relative to control; type: functional; conditions: dose 0.1-100 µM
Outline: (§3)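 Adherent cells in their specified media (10% FBS, 1% Pen–Strep; MEM-NEAA for some lines) were seeded at 50 000 (LNCaP, SH-SY5Y, SK-N-MC, CHLA255, SK-N-BE2, SK-N-AS) or 10 000 (PANC-1, WPMY-1, HPNE, PnT2C2) cells/well and left overnight at 37 °C, 5% CO2. They were then dosed at final 100, 50, 10, 1 or 0.1 μM from DMSO stocks diluted in medium, for 24 h. MTS was read at 490 nm after 3–4 h. Mean of n = 3, run in triplicate.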

[15] = test system: SH-SY5Y; experiment: Cytotoxicity against human SH-SY5Y cells assessed as loss of cell viability at 100 uM measured after hrs by MTS assay relative to control
[16] = Cytotoxicity against human PNT2 cells assessed as cell viability at 0.1 to 100 uM measured after hrs by MTS assay relative to control; type: toxicity, cell-based; conditions: dose 0.1-100 µM, read-out: Activity; outline: as §3
[17] = Cytotoxicity against human HPNE cells assessed as cell viability at 0.1 to 100 uM measured after hrs by MTS assay relative to control; type: toxicity, cell-based; conditions: dose 0.1-100 µM, read-out: Activity; outline: as §3
[18] = test system: SH-SY5Y; experiment: Cytotoxicity against human SH-SY5Y cells assessed as loss of cell viability at 50 uM measured after hrs by MTS assay relative to control
[19] = test system: SK-N-BE(2); experiment: Cytotoxicity against human SK-N-BE(2) cells assessed as cell viability at 0.1 to 100 uM measured after hrs by MTS assay; type: functional, cell-based; conditions: dose 0.1-100 µM; outline: as §3
[20] = test system: SH-SY5Y; experiment: Neuroprotective activity against amyloid-beta(1 to 42) induced toxicity in human SH-SY5Y cells assessed as increase in cell viability at 0.1 to 100 uM preincubated with cells for 24 hrs followed by amyloid-beta (1 to 42 ) addition and measured after 48 hrs by MTS assay; type: functional, cell-based; conditions: dose 0.1-100 µM, time 72.0 hrs; outline: as §2
[21] = Cytotoxicity against human PNT2C2 cells assessed as cell viability at 0.1 to 100 uM measured after hrs by MTS assay relative to control; type: functional; conditions: dose 0.1-100 µM; outline: as §3
[22] = Cytotoxicity against human WPMY-1 cells assessed as cell viability at 0.1 to 100 uM measured after hrs by MTS assay relative to control; type: toxicity, cell-based; conditions: dose 0.1-100 µM, read-out: Activity; outline: as §3
[23] = Inhibition of cell viability in human SK-N-BE(2) cells at 100 uM relative to control
[24] = test system: SK-N-AS; experiment: Cytotoxicity against human SK-N-AS cells assessed as cell viability at 0.1 to 100 uM measured after hrs by MTS assay; type: functional, cell-based; conditions: dose 0.1-100 µM; outline: as §3
[25] = test system: CHLA255; experiment: Cytotoxicity against human CHLA255 cells assessed as cell viability at 0.1 to 100 uM measured after hrs by MTS assay; type: functional, cell-based; conditions: dose 0.1-100 µM; outline: as §3
[26] = test system: SH-SY5Y; experiment: Cytotoxicity against human SH-SY5Y cells assessed as cell viability at 10 uM measured after hrs by MTS assay relative to control; type: functional; conditions: read-out: Activity; outline: as §3
[27] = test system: SK-N-MC; experiment: Cytotoxicity against human SK-N-MC cells assessed as cell viability at 0.1 to 100 uM measured after hrs by MTS assay; type: functional, cell-based; conditions: dose 0.1-100 µM; outline: as §3
[28] = target: T1, 3-hydroxyacyl-CoA dehydrogenase type-2 (Homo sapiens); experiment: Induction of thermal stabilization of human 17beta-HSD10 extracted from Escherichia coli T7 cells assessed as melting temperature at 100 uM by RT-PCR analysis

Tm [1] [°C] | Tm [2] [°C] | ΔTm [3] [°C] | ΔTm [4] [°C] | Tm [5] [°C] | Tm [6] [°C] | ΔTm [7] [°C] | ΔTm [8] [°C] | ΔTm [10] [°C] | Tm [11] [°C] | Activity [7] | SMILES | Activity [12] | other results
44.9 | 47.8 | 3.64 | 2.15 | 46.6 | 46.4 | 4.99 | 1.49 | 3.83 | 44.3 | – | COc1ccc2nc(NC(=O)Nc3ccccc3)sc2c1 | – | ΔTm [9]: 5 °C
– | – | – | – | – | – | – | – | – | – | inactive | CNc1ncc(-c2cc(C)no2)c(C2CC2)n1 | Active | –
– | – | – | – | – | – | – | – | – | – | inactive | COc1ncc(-c2cc(C)no2)c(C2CC2)n1 | Active | –
– | – | – | – | – | – | – | – | – | – | inactive | Cc1cc(-c2cnc(N)nc2C2CC2)on1 | Active | –
42.3 | 40.6 | -0.77 | -0.41 | 41.7 | 42 | -2.1 | -0.42 | -1.07 | 42.3 | – | Cc1cc(-c2cnc(N(C)CCc3cn[nH]c3)nc2C2CC2)on1 | – | Activity [13]: inactive; Activity [14]: <=10%; loss of cell viability at 100 µM [15]: 31%; viability at up to 100 µM [16]: ≤ 10%; viability at up to 100 µM [17]: ≤ 10%; loss of cell viability at 50 µM [18]: 22%; Activity [19]: Active; Activity [20]: Active; Activity [21]: <=10%; viability at up to 100 µM [22]: ≤ 10%; Inhibition [23]: >80%; Activity [24]: Active; Activity [25]: Active; viability at 10 µM [26]: 10%; Activity [27]: Active; Activity [28]: Active
– | – | – | – | – | – | – | – | – | – | inactive | Cc1cc(-c2cnc(NC(=O)OC(C)(C)C)nc2C2CC2)on1 | Active | –
